Test results: ChEMBL document CHEMBL4330127, “Discovery of Novel Pyruvate Dehydrogenase Kinase 4 Inhibitors for Potential Oral Treatment of Metabolic Diseases” (J Med Chem, 2019)
Calls of active or inactive are those of the source. The rule behind the calls is not given here.

Columns and labels:
RKO [1] = test: Cell cycle arrest in human RKO cells assessed as accumulation at sub-G1 phase at 10 uM after 24 hrs propidium iodide staining based flow cytometry (reference value: 17.6%); type: functional
Cytochrome P450 1A2 = Cytochrome P450 1A2 (Homo sapiens, UniProt P05177); test: Inhibition of CYP1A2 in human liver microsomes assessed as reduction in phenacetin-O-deethylation by tandem mass spectrometry analysis; type: ADME
Procedure, shortened: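 Pooled human liver microsomes incubated with compound at 0–50 μM final; CYP probe activities (phenacetin O-deethylation for 1A2, tolbutamide 4-hydroxylation for 2C9, omeprazole hydroxylation for 2C19, dextromethorphan O-demethylation for 2D6) run as a cocktail incubation and quantified by tandem MS; duplicates; IC50 derived.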

[2] = Clearance in rat at 5 mg/kg, iv; type: ADME, organism-based; settings: in vivo
Procedure, shortened: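 Male rats given a single dose, 5 mg/kg intravenously or 10 mg/kg orally. Plasma PK parameters were reported as mean ± SD: AUCt, AUC∞, Cmax, Tmax, T1/2, CL, Vss and oral bioavailability F.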

Mast cell [3] = test: Inhibition of degranulation in IgE-labeled bone marrow-derived mast cells (unknown origin) assessed as reduction in beta-hexosaminidase release preincubated for 1 hr followed by HSA stimulation and measured after 15 mins; type: functional, cell-based
HCT-116 [4] = test: Induction of apoptosis in human HCT116 cells assessed as live cells at 25 uM after 24 hrs in presence of oxaliplatin by Annexin V/propidium iodide staining based flow cytometry (reference value: 57.3%); type: functional
NIH3T3 = test: Cytotoxicity against mouse NIH/3T3 cells; type: cell-based
HCT-116 [5] = test: Cell cycle arrest in human HCT116 cells assessed as accumulation at S phase at 25 uM after 24 hrs propidium iodide staining based flow cytometry (reference value: 18%); type: functional
Procedure, shortened: (§1)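 HCT116 and RKO cells were treated with compound alone or with oxaliplatin for 24 h before harvest. Cells were stained with propidium iodide, and DNA content was analysed by flow cytometry. Cell-cycle phase populations, including sub-G1, are given as percentages.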

RKO [6] = test: Induction of apoptosis in human RKO cells assessed as late apoptotic cells at 25 uM after 24 hrs by Annexin V/propidium iodide staining based flow cytometry (reference value: 7.42%); type: functional
HCT-116 [7] = test: Cell cycle arrest in human HCT116 cells assessed as accumulation at G1/G0 phase at 10 uM after 24 hrs propidium iodide staining based flow cytometry (reference value: 42%); type: functional; procedure, shortened: as §1
[8] = target: UDP-glucuronosyltransferase 2B7 (Homo sapiens, UniProt P16662); test: Inhibition of UGT2B7 in human liver microsomes assessed as reduction in naloxone 3-glucuronidation by tandem mass spectrometry analysis; type: ADME
Procedure, shortened: (§2)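 Pooled human liver microsomes; test compound at final 0–50 μM in a cocktail incubation with probe substrates: midazolam 1′-hydroxylation (CYP3A), SN-38 glucuronidation (UGT1A1), trifluoperazine N-glucuronidation (UGT1A4), mycophenolic acid glucuronidation (UGT1A9), naloxone 3-glucuronidation (UGT2B7). Metabolites measured by tandem MS; IC50 determined; duplicate.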

RKO [9] = test: Induction of apoptosis in human RKO cells assessed as increase in Bax expression at 10 to 50 uM after 24 hrs by Western blot analysis; type: functional, cell-based
Procedure, shortened: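 HCT116 and RKO cells given a range of compound doses for 24 h; lysates probed by Western blot for apoptosis-related proteins (p53, BAX, BCLxL).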

HCT-116 [10] = test: Induction of apoptosis in human HCT116 cells assessed as necrotic cells at 10 uM after 24 hrs by Annexin V/propidium iodide staining based flow cytometry (reference value: 2.92%); type: functional
RKO [11] = test: Cell cycle arrest in human RKO cells assessed as accumulation at S phase at 25 uM after 24 hrs in presence of oxaliplatin propidium iodide staining based flow cytometry (reference value: 4.5%); type: functional
[12] = target: UDP-glucuronosyltransferase 1A9 (Homo sapiens, UniProt O60656); test: Inhibition of UGT1A9 in human liver microsomes assessed as reduction in mycophenolic acid glucuronidation by tandem mass spectrometry analysis; type: ADME; procedure, shortened: as §2
HCT-116 [13] = test: Cell cycle arrest in human HCT116 cells assessed as accumulation at sub-G1 phase at 10 uM after 24 hrs propidium iodide staining based flow cytometry (reference value: 17.8%); type: functional; procedure, shortened: as §1
HCT-116 [14] = test: Induction of apoptosis in human HCT116 cells assessed as early apoptotic cells at 10 uM after 24 hrs by Annexin V/propidium iodide staining based flow cytometry (reference value: 4.36%); type: functional
HCT-116 [15] = test: Cell cycle arrest in human HCT116 cells assessed as accumulation at G1/G0 phase at 25 uM after 24 hrs in presence of oxaliplatin propidium iodide staining based flow cytometry (reference value: 41.3%); type: functional; procedure, shortened: as §1
RKO [16] = test: Cell cycle arrest in human RKO cells assessed as accumulation at G1/G0 phase at 25 uM after 24 hrs propidium iodide staining based flow cytometry (reference value: 39.9%); type: functional; procedure, shortened: as §1
HCT-116 [17] = test: Induction of apoptosis in human HCT116 cells assessed as early apoptotic cells at 25 uM after 24 hrs by Annexin V/propidium iodide staining based flow cytometry (reference value: 4.36%); type: functional
RKO [18] = test: Induction of apoptosis in human RKO cells after 24 hrs by Annexin V/propidium iodide staining based flow cytometry; type: functional, cell-based
[19] = target: UDP-glucuronosyltransferase 1A4 (Homo sapiens, UniProt P22310); test: Inhibition of UGT1A4 in human liver microsomes assessed as reduction in trifluoperazine N-glucuronidation by tandem mass spectrometry analysis; type: ADME; procedure, shortened: as §2
RKO [20] = test: Induction of apoptosis in human RKO cells assessed as early apoptotic cells at 50 uM after 24 hrs by Annexin V/propidium iodide staining based flow cytometry (reference value: 9.62%); type: functional
HCT-116 [21] = test: Induction of apoptosis in human HCT116 cells assessed as necrotic cells at 25 uM after 24 hrs by Annexin V/propidium iodide staining based flow cytometry (reference value: 2.92%); type: functional
RKO [22] = test: Cell cycle arrest in human RKO cells assessed as accumulation at G1/G0 phase at 50 uM after 24 hrs propidium iodide staining based flow cytometry (reference value: 39.9%); type: functional; procedure, shortened: as §1
HCT-116 [23] = test: Induction of apoptosis in human HCT116 cells assessed as early apoptotic cells at 50 uM after 24 hrs by Annexin V/propidium iodide staining based flow cytometry (reference value: 4.36%); type: functional
Vero = test: Cytotoxicity against African green monkey Vero cells; type: cell-based; settings: Chlorocebus sabaeus
[24] = Half life in human liver microsomes at 1 uM preincubated for 5 mins followed by NADPH/UDPGA addition by LC-MS/MS analysis; type: ADME, Microsome
Procedure, shortened: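 Pooled human liver microsomes (1.0 mg/mL) were preincubated with substrate (1 μM) at 37 °C for 5 min. NADPH and UDPGA were added and samples taken at 10, 20, 40 and 60 min. Reactions were quenched with acetonitrile, centrifuged, and the supernatant quantified by LC-MS/MS. Buspirone served as positive control.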

Mast cell [25] = test: Inhibition of degranulation in IgE-labeled bone marrow-derived mast cells (unknown origin) assessed as reduction in beta-hexosaminidase release by measuring absorbance at 10 uM preincubated for 1 hr followed by HSA stimulation and measured after 15 mins (reference value: 0.26 +/- 0.025); type: functional
[26] = Half life in rat at 5 mg/kg, iv; type: ADME, organism-based; settings: in vivo

Chain of UDP-glucuronosyltransferase 1A4 (P22310 whole entry): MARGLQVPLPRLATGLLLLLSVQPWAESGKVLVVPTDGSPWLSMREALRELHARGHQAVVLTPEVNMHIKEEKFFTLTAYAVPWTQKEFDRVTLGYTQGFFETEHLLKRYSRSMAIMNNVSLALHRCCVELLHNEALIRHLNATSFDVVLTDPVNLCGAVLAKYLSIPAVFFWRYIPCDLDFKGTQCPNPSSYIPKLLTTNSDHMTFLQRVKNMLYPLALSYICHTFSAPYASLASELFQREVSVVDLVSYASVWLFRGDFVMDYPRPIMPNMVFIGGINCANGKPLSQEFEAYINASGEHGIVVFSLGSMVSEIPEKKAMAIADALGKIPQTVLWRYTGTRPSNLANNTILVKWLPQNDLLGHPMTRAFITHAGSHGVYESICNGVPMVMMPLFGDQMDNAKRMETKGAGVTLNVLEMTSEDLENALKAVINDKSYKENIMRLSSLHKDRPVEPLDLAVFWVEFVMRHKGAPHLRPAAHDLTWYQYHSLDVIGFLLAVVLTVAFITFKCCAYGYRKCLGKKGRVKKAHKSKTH
Chain of UDP-glucuronosyltransferase 2B7 (P16662 whole entry): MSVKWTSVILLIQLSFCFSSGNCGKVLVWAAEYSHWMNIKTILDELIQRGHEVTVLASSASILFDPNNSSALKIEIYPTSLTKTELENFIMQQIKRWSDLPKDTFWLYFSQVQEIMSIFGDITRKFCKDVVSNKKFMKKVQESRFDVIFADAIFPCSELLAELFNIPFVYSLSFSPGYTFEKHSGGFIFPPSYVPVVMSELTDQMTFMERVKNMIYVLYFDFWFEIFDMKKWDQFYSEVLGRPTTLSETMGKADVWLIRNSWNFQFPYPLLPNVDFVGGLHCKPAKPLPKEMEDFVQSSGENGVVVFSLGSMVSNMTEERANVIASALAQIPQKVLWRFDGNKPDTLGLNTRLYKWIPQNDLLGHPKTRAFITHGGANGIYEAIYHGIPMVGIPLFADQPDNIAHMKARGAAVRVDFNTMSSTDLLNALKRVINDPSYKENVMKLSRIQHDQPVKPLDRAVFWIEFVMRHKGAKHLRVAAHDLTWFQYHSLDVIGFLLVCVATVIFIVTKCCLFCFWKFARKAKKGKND
Chain of UDP-glucuronosyltransferase 1A9 (O60656 whole entry): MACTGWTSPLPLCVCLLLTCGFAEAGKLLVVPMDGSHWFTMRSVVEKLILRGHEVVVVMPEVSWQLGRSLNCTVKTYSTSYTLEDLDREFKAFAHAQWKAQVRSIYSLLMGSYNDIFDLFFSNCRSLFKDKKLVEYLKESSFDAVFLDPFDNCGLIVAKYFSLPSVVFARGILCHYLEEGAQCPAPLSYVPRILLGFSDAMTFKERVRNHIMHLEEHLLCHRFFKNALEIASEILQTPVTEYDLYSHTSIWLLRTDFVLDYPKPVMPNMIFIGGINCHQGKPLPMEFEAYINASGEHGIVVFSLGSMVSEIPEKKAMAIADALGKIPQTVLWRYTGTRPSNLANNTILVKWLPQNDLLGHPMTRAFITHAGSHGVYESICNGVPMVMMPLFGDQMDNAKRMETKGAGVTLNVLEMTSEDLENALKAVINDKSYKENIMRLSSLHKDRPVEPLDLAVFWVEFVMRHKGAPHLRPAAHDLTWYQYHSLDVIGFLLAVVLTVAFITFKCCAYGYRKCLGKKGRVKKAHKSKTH
Chain of Cytochrome P450 1A2 (P05177 whole entry): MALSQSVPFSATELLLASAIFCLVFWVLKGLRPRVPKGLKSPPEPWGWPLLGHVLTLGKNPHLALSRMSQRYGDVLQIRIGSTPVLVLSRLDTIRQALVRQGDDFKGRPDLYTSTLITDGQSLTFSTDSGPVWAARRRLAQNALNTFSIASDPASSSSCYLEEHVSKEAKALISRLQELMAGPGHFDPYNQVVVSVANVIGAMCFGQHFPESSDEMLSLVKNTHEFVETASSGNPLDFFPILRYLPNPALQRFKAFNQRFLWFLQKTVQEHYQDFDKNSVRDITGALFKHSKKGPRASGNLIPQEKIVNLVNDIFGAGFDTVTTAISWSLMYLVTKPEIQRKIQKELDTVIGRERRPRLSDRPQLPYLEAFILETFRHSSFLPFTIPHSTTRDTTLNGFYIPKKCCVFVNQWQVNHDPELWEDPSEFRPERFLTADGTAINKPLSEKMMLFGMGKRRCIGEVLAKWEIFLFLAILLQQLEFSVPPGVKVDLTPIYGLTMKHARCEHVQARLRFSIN

Cl.O=C1c2ccccc2C(=O)c2c1cccc2-c1cnn(C2CCNCC2)c1
Activity (RKO [1]): 21.4%
IC50 (Cytochrome P450 1A2): 16.3 µM
clearance [2]: 11.4 mL/min/kg
inhibition (Mast cell [3]): Dose-dependent effect
Activity (HCT-116 [4]): 44.6%
IC50 (NIH3T3): 39.6 µM
Activity (HCT-116 [5]): 11.4%
Activity (RKO [6]): 39.4%
Activity (HCT-116 [7]): 41.6%
IC50 [8]: > 50 µM
Activity (RKO [9]): Active
Activity (HCT-116 [10]): 12.1%
Activity (RKO [11]): 5.2%
IC50 [12]: > 50 µM
Activity (HCT-116 [13]): 14.4%
Activity (HCT-116 [14]): 2.9%
Activity (HCT-116 [15]): 17.8%
Activity (RKO [16]): 13.7%
Activity (HCT-116 [17]): 7.1%
Activity (RKO [18]): Dose-dependent effect
IC50 [19]: > 50 µM
Activity (RKO [20]): 41.4%
Activity (HCT-116 [21]): 19.6%
Activity (RKO [22]): 3.4%
Activity (HCT-116 [23]): 4.1%
IC50 (Vero): 36.4 µM
half-life at 1 µM [24]: > 1 h
OD (Mast cell [25]): 0.2
half-life [26]: 7.06 h
